{"source": "paper PMC7346850", "about": "(ACS infectious diseases, 2020)", "key": {"[1]": {"tested_on": "chloroquine-resistant P. falciparum Dd2 cells", "assay": "Antiplasmodial dose-response, cell-based SYBR Green I assay, Dd2", "parameters": "species or system Plasmodium falciparum", "outline": "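Chloroquine-resistant P. falciparum Dd2 cultures were tested in dose–response with a cell-based SYBR Green I growth assay to obtain EC50. Each reported value comes from three independent experiments.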"}, "[2]": {"tested_on": "HepG2 cells", "assay": "Cytotoxicity against HepG2", "assay_type": "cell-based", "settings": "Homo sapiens, HepG2, read-out: EC50 HepG2 cells"}}, "note": "“Also recorded” adds a separate entry of the source."}
{"smiles": "COC(=O)[C@@H]1[C@H]2C[C@H]3c4[nH]c5ccccc5c4CCN3C[C@@H]2CC[C@@H]1O", "note": "[Y, yohimbine]", "values": [{"measurement": "antiplasmodial activity (in words)", "setting": "[1]; P. falciparum Dd2 cells", "result": "no antiplasmodial activities; also recorded: no antiplasmodial activity"}, {"measurement": "EC50", "setting": "[1]; Plasmodium falciparum, DD2, read-out: EC50 Dd2 cells", "result": "76.7 ± 0.74", "unit": "µM"}, {"measurement": "EC50", "setting": "[2]", "result": "> 100", "unit": "µM"}]}
